Columns and labels:
[1] = biological target: T1, FAAH prepared from rat brain homogenates (Rattus norvegicus, UniProt P97612); experiment: In vitro rat FAAH radiometric assay; assay type: biochemical; details: read-out: r-FAAH IC50; rat brain homogenate, mean ± SEM (n=3)
T1 sequence (P97612 1-579): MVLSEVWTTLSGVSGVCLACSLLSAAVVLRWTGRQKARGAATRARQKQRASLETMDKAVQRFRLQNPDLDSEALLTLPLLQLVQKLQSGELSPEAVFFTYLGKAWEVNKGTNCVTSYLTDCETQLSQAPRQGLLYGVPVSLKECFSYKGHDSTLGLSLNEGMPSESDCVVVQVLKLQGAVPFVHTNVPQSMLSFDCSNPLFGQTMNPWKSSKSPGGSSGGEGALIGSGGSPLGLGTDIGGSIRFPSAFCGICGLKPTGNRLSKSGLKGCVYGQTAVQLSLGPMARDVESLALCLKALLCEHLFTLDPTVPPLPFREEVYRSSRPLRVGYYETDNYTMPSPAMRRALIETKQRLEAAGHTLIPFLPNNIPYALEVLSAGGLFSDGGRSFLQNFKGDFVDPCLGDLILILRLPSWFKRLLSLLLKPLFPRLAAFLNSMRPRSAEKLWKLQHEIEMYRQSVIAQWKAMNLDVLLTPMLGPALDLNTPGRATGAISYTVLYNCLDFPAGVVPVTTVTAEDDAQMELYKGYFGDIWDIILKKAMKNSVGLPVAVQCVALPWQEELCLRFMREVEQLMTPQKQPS

purified rat MGL = biological target: T2, purified rat MGL (Rattus norvegicus, UniProt Q8R431); experiment: MGL activity assay; assay type: biochemical; details: tested at concentrations up to 100 μM (Figure S1)
T2 sequence (Q8R431 1-303): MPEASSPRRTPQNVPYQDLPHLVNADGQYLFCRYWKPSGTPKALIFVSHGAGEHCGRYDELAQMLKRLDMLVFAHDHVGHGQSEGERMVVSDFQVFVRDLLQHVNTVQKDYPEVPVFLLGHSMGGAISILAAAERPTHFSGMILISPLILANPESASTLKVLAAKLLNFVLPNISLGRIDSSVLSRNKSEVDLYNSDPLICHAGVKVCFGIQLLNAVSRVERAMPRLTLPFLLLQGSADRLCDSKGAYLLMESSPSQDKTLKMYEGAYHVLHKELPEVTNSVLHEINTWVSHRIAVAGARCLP

[2] = In vitro mouse liver microsomes; assay type: in vitro ADME; details: 5 μM compound, mean of three determinations
Procedure, shortened: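 Test compound at 5 µM (0.1% DMSO) was preincubated 15 min with 1.25 mg/mL mouse liver microsomes in 100 mM Tris-HCl pH 7.4. At time zero, NADP 1 mM, G6P 20 mM, MgCl2 2 mM and G6P dehydrogenase 2 Units were added; shaken at 37 °C. Samples at 0–60 min were quenched in acetonitrile with warfarin internal standard and analysed by LC-MS/MS (MRM). A no-cofactor control was sampled at the end.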

[3] = Aqueous kinetic solubility assay; assay type: physicochemical; details: Phosphate buffered saline, pH 7.4, single determination
Procedure, shortened: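 Test compound from a 10 mM DMSO stock was added to PBS pH 7.4 at a target 250 µM (2.5% DMSO final). Shaken 24 h at 25 °C, then centrifuged. Supernatant was analysed by UPLC/MS with UV at 215 nm. Solubility = peak-area ratio against a 250 µM reference in 1:1 CH3CN-H2O × reference concentration × dilution factor.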

[4] = In vitro rat plasma stability assay; assay type: in vitro ADME; details: 37 °C, 1.0 μM
Procedure, shortened: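 Test compound at 1.0 µM final was incubated at 37 °C in rat plasma (prewarmed 30 min) containing 10% DMSO. Samples at 0, 30, 60, 120, 240, 360 and 420 min were quenched in cold CH3CN with 200 nM warfarin internal standard and centrifuged. Supernatant was quantified by LC-MS/MS (MRM). Internal-standard-normalised response was plotted over time. Run in triplicate.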

human FAAH-1 = biological target: T3, human FAAH-1 (Homo sapiens, UniProt O00519); experiment: In vitro human FAAH fluorescent assay; assay type: biochemical; details: h-FAAH-1 vs r-FAAH
T3 sequence (O00519 1-579): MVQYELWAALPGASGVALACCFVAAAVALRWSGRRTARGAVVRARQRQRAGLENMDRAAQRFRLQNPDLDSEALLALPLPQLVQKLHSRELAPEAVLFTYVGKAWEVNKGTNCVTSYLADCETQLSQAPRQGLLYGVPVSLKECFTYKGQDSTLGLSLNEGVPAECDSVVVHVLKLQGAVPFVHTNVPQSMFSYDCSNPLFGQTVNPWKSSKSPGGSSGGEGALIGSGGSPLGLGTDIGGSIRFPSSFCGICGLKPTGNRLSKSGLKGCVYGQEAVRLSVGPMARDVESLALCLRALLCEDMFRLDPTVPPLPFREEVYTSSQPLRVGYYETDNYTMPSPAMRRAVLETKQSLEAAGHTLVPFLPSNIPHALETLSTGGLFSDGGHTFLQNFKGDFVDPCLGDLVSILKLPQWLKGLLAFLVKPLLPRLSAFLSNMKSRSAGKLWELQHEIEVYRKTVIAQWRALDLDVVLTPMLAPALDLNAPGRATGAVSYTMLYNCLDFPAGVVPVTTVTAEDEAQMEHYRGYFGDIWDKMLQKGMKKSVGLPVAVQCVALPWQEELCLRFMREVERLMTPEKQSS

| IC50 [1] | MLM Stab. half-life [2] | Kinetic sol. [3] | Plasma half-life [4] | Higher potency on h-FAAH-1 with respect to r-FAAH (human FAAH-1) | SMILES | Inhibition of MGL activity (purified rat MGL) |
| --- | --- | --- | --- | --- | --- | --- |
| 5.8 ± 0.6 nM | 8 min | 152 µM | – | – | COc1ccc(Cn2cc(CNC(=O)OCc3cn(Cc4cccc(OC)c4)nn3)nn2)cc1 [Compound 40, [1-[(3-methoxyphenyl)methyl]triazol-4-yl]methyl N-[[1-[(4-methoxyphenyl)methyl]triazol-4-yl]methyl]carbamate] | None of the compounds inhibited MGL activity |
| 5.7 ± 1.2 nM | <5 min | 6 µM | 62 ± 19 min | – | O=C(NC1CCCCC1)Oc1cccc(-c2ccccc2)c1 [Compound 1a, URB524, reference compound] | – |
| 3.9 ± 0.7 nM | 6 min | 174 µM | – | – | COc1cccc(Cn2cc(CNC(=O)OCc3cn(Cc4cccc(OC)c4)nn3)nn2)c1 [Compound 34b, [1-[(3-methoxyphenyl)methyl]triazol-4-yl]methyl N-[[1-[(3-methoxyphenyl)methyl]triazol-4-yl]methyl]carbamate] | None of the compounds inhibited MGL activity |
| 10.5 ± 2.9 nM | 5 min | 18 µM | – | 3 fold | COc1cc(Cn2cc(COC(=O)NC3CCCCC3)nn2)cc(OC)c1 [Compound 27, [1-[(3,5-dimethoxyphenyl)methyl]triazol-4-yl]methyl N-cyclohexylcarbamate] | None of the compounds inhibited MGL activity |
